According to ChEMBL document CHEMBL3352314, “Synthesis and antiproliferative activity of 8-hydroxyquinoline derivatives containing a 1,2,3-triazole moiety” (Eur J Med Chem, 2014):
Converted amounts (≈) assume the structure as drawn.

Tests used:
NCI-H460 [1] = test: Antiproliferative activity against human NCI-H460 cells assessed as growth inhibition after 48 hrs by sulforhodamine B assay; type: functional; conditions: NCI-H460, 48 h
Summary of the method: (§1)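 Cells in RPMI with penicillin:streptomycin added, exposed 48 h at 37 °C, 5% CO2 to 0.25, 2.5, 25 and 250 µg/mL compound in DMSO/RPMI (0.1% v/v). Doxorubicin (0.025–25 µg/mL) served as positive control. Cells were then fixed with 50% TCA and stained with sulforhodamine B, with protein read at 540 nm. Growth = 100×(T−T0)/(C−T0), using T0 and 48 h readings. GI50 was obtained by non-linear regression. Done in triplicate.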

[2] = Antiproliferative activity against human PC3 cells assessed as growth inhibition after 48 hrs by sulforhodamine B assay; type: functional; conditions: PC-3, 48 h; summary of the method: as §1
[3] = Antiproliferative activity against human HaCaT cells assessed as growth inhibition after 48 hrs by sulforhodamine B assay; type: cell-based; summary of the method: as §1
HaCaT [4] = test: Selectivity index, ratio of GI50 for human HaCaT cells to GI50 for human 786-0 cells; type: functional
[5] = Antiproliferative activity against human OVCAR3 cells assessed as growth inhibition after 48 hrs by sulforhodamine B assay; type: functional; conditions: OVCAR-3, 48 h; summary of the method: as §1
HaCaT [6] = test: Selectivity index, ratio of GI50 for human HaCaT cells to GI50 for human MCF7 cells; type: functional
HaCaT [7] = test: Selectivity index, ratio of GI50 for human HaCaT cells to GI50 for human PC3 cells; type: functional
786-0 = test: Antiproliferative activity against human 786-0 cells assessed as growth inhibition after 48 hrs by sulforhodamine B assay; type: functional; conditions: 786-0, 48 h; summary of the method: as §1
U-251 = test: Antiproliferative activity against human U251 cells assessed as growth inhibition after 48 hrs by sulforhodamine B assay; type: functional; conditions: U-251, 48 h; summary of the method: as §1
NCI/ADR-RES = test: Antiproliferative activity against human NCI/ADR-RES cells assessed as growth inhibition after 48 hrs by sulforhodamine B assay; type: functional; summary of the method: as §1
MCF7 = test: Antiproliferative activity against human MCF7 cells assessed as growth inhibition after 48 hrs by sulforhodamine B assay; type: functional; conditions: MCF7, 48 h; summary of the method: as §1
NCI-H460 [8] = test: Selectivity index, ratio of GI50 for human HaCaT cells to GI50 for human NCI-H460 cells; type: functional
HaCaT [9] = test: Selectivity index, ratio of GI50 for human HaCaT cells to GI50 for human OVCAR3 cells; type: functional
HaCaT [10] = test: Selectivity index, ratio of GI50 for human HaCaT cells to GI50 for human NCI/ADR-RES cells; type: functional
HaCaT [11] = test: Selectivity index, ratio of GI50 for human HaCaT cells to GI50 for human U251 cells; type: functional

GI50 (NCI-H460 [1]) [µg/mL]	GI50 (786-0) [µg/mL]	GI50 (U-251) [µg/mL]	GI50 (MCF7) [µg/mL]	Structure (SMILES)	GI50 [2] [µg/mL]	GI50 at 48 h [3] [µg/mL]	RatioGI50 (HaCaT [4])	GI50 [5] [µg/mL]	RatioGI50 (HaCaT [6])	RatioGI50 (HaCaT [7])	GI50 (NCI/ADR-RES) [µg/mL]	RatioGI50 (NCI-H460 [8])	RatioGI50 (HaCaT [9])	RatioGI50 (HaCaT [10])	RatioGI50 (HaCaT [11])
24.6 (≈ 52.3 µM)	22.6 (≈ 48.1 µM)	> 250	25 (≈ 53.2 µM)	Ic1ccc(Cn2cc(CCCOc3cccc4cccnc34)nn2)cc1	24.7 (≈ 52.5 µM)	> 250	>11.1	24.7 (≈ 52.5 µM)	>10	>10.1	> 250	>10.2	>10.1		
34.4 (≈ 94.9 µM)	195 (≈ 538 µM)	20.7 (≈ 57.1 µM)	11.7 (≈ 32.3 µM)	Fc1ccc(Cn2cc(CCCOc3cccc4cccnc34)nn2)cc1	20.1 (≈ 55.5 µM)	115 (≈ 318 µM)	0.6	23.1 (≈ 63.7 µM)	9.8	5.7	49.4 (≈ 136 µM)	3.3	5	2.3	5.6
11.2 (≈ 29.6 µM)	2.8 (≈ 7.39 µM)	3.4 (≈ 8.97 µM)	6.2 (≈ 16.4 µM)	Clc1ccc(Cn2cc(CCCOc3cccc4cccnc34)nn2)cc1	3.6 (≈ 9.5 µM)	4.2 (≈ 11.1 µM)	1.5	8.1 (≈ 21.4 µM)	0.7	1.2	11.6 (≈ 30.6 µM)	0.4	0.5	0.4	1.2
11.7 (≈ 27.6 µM)	25.9 (≈ 61.2 µM)	8.4 (≈ 19.8 µM)	28 (≈ 66.1 µM)	Brc1ccc(Cn2cc(CCCOc3cccc4cccnc34)nn2)cc1	8.4 (≈ 19.8 µM)	29.2 (≈ 69 µM)	1.1	27.2 (≈ 64.3 µM)	1	3.5	25.8 (≈ 60.9 µM)	2.5	1.1	1.1	3.5
10.4 (≈ 24.3 µM)	7.9 (≈ 18.4 µM)	9.8 (≈ 22.9 µM)	3.1 (≈ 7.24 µM)	FC(F)(F)Oc1ccc(Cn2cc(CCCOc3cccc4cccnc34)nn2)cc1	5 (≈ 11.7 µM)	4 (≈ 9.34 µM)	0.5	24.5 (≈ 57.2 µM)	1.3	0.8	5.5 (≈ 12.8 µM)	0.4	0.2	0.7	0.4
23.7 (≈ 62.3 µM)	8.5 (≈ 22.3 µM)	18.2 (≈ 47.8 µM)	21.3 (≈ 56 µM)	Fc1ccc(Cn2cc(CCCOc3cccc4cccnc34)nn2)cc1F	6.6 (≈ 17.4 µM)	41.7 (≈ 110 µM)	4.9	63.5 (≈ 167 µM)	1.9	6.3	42.1 (≈ 111 µM)	1.8	0.7	1	2.3
7.4 (≈ 16.5 µM)	5.6 (≈ 12.5 µM)	3.1 (≈ 6.92 µM)	2.9 (≈ 6.48 µM)	Clc1cc(Cl)c(Cn2cc(CCCOc3cccc4cccnc34)nn2)c(Cl)c1	2.8 (≈ 6.25 µM)	5.3 (≈ 11.8 µM)	0.9	11.4 (≈ 25.5 µM)	1.8	1.9	2.8 (≈ 6.25 µM)	0.7	0.5	1.9	1.7
7.9 (≈ 17.3 µM)	> 250	8.7 (≈ 19 µM)	9.6 (≈ 21 µM)	Clc1ccc(Br)cc1Cn1cc(CCCOc2cccc3cccnc23)nn1	8.2 (≈ 17.9 µM)	4.9 (≈ 10.7 µM)		8 (≈ 17.5 µM)	0.5	0.6	2.5 (≈ 5.46 µM)	0.6	0.6	2	0.6
28.6 (≈ 83 µM)	25 (≈ 72.6 µM)	25.2 (≈ 73.2 µM)	12.7 (≈ 36.9 µM)	c1ccc(Cn2cc(CCCOc3cccc4cccnc34)nn2)cc1	16.8 (≈ 48.8 µM)	12.7 (≈ 36.9 µM)	0.5	24.3 (≈ 70.6 µM)	1	0.8	10.4 (≈ 30.2 µM)	0.4	0.5	1.2	0.5
44.3 (≈ 119 µM)	69.4 (≈ 186 µM)	25.1 (≈ 67.2 µM)	27.8 (≈ 74.4 µM)	c1cncc(CCCn2cc(CCCOc3cccc4cccnc34)nn2)c1	26.7 (≈ 71.5 µM)	25 (≈ 66.9 µM)	0.4	39.1 (≈ 105 µM)	0.9	0.9	12.5 (≈ 33.5 µM)	0.6	0.6	2	1
30.1 (≈ 60.6 µM)	30.8 (≈ 62 µM)	24.3 (≈ 48.9 µM)	2.6 (≈ 5.24 µM)	CC1(C)O[C@H]2[C@@H](O1)[C@@H](Cn1cc(CCCOc3cccc4cccnc34)nn1)O[C@@H]1OC(C)(C)O[C@@H]12	16.2 (≈ 32.6 µM)	29.4 (≈ 59.2 µM)	0.9	< 0.25	11.3	1.8	28.6 (≈ 57.6 µM)	1	>117.6	1	1.2
29.2 (≈ 66.6 µM)	26.1 (≈ 59.5 µM)	26.5 (≈ 60.4 µM)	27.2 (≈ 62 µM)	O=C(Cn1cc(CCCOc2cccc3cccnc23)nn1)OCc1ccc(F)c(F)c1	2.9 (≈ 6.61 µM)	21.4 (≈ 48.8 µM)	0.8	15.1 (≈ 34.4 µM)	0.8	7.4	4.9 (≈ 11.2 µM)	0.7	1.4	4.4	0.8
< 0.025	0.15 (≈ 0.276 µM)	0.039 (≈ 0.0718 µM)	0.038 (≈ 0.0699 µM)	COc1cccc2c1C(=O)c1c(O)c3c(c(O)c1C2=O)C[C@@](O)(C(=O)CO)C[C@@H]3O[C@H]1C[C@H](N)[C@H](O)[C@H](C)O1 [DOXORUBICIN]	3.8 (≈ 6.99 µM)	0.11 (≈ 0.202 µM)		0.43 (≈ 0.791 µM)			0.54 (≈ 0.994 µM)				
